Series [1] is described as follows: Kinetic solubility of the compound in pION buffer at pH 7.4 measured after 18 hrs. The format is physicochemical. The conditions noted are these: read-out: Kinetic_solubility.
A short description of series [2]: Oral bioavailability in Sprague-Dawley rat at 2 mg/kg. Particulars: in vivo. The class given is ADME, organism-based. In a few lines: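 Male animals, n = 3 per species: C57BL/6J mouse at 2.2 mg/kg IV and 2.7 mg/kg PO; Sprague–Dawley rat at 1 mg/kg IV and 2 mg/kg PO; Beagle dog at 1.8 mg/kg IV and 5.3 mg/kg PO. Plasma clearance, Vss, IV half-life and oral %F were derived from the plasma profiles.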

In series [3] the target is Diacylglycerol O-acyltransferase 1 (Homo sapiens) (UniProt O75907). The experiment in a line: Inhibition of recombinant human DGAT1 expressed in baculovirus infected Sf9 insect microsomal membranes at 10 uM using C10-DAG and C10-CoA as substrate pretreated for 15 mins followed by substrate addition measured after 60 mins by CPM dye based fluorescence assay relative to control.

For series [4], the target named is T1, Diacylglycerol O-acyltransferase 1 (Mus musculus) (UniProt Q9Z2A7).
T1 sequence (whole entry): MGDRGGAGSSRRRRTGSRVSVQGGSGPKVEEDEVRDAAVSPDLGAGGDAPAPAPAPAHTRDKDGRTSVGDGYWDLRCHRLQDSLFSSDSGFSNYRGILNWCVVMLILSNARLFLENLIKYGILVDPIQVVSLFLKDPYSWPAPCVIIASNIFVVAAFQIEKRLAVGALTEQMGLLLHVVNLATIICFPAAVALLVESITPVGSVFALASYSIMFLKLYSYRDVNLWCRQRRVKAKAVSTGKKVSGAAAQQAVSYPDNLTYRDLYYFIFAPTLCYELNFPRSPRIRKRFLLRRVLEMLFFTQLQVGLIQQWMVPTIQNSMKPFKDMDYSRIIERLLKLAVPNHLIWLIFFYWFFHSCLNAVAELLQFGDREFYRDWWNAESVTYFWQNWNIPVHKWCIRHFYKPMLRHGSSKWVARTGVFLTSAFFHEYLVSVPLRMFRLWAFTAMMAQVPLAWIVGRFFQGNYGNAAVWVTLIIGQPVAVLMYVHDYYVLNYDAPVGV
The experiment in a line: Inhibition of DGAT1 in mouse C2C12 cells at 300 nM using [14C] oleic acid as substrate measured after 20 mins by phosphorimaging method relative to control. The format is cell-based.

Series [5] relates to Salmonella typhimurium. Briefly: Mutagenicity in Salmonella typhimurium TA1535 in presence of S9 fraction by Ames test. The class given is toxicity, organism-based. The conditions noted are these: salmonella enterica subsp. enterica serovar typhimurium.
The test system of series [6] is Salmonella typhimurium. The experiment in a line: Mutagenicity in Salmonella typhimurium TA1537 in presence of S9 fraction by Ames test. The format is toxicity, organism-based. Particulars: salmonella enterica subsp. enterica serovar typhimurium.
In series [7] the test system is Salmonella typhimurium. The experiment in a line: Mutagenicity in Salmonella typhimurium TA98 in presence of S9 fraction by Ames test. The class given is toxicity, organism-based. Particulars: salmonella enterica subsp. enterica serovar typhimurium.
For series [8], the system named is Salmonella typhimurium. Briefly: Mutagenicity in Salmonella typhimurium TA100 in presence of S9 fraction by Ames test. The format is toxicity, organism-based. The conditions noted are these: salmonella enterica subsp. enterica serovar typhimurium.
Series [9] concerns Escherichia coli. The experiment in a line: Mutagenicity in Escherichia coli WP2uvrA in presence of S9 fraction by Ames test. The class given is toxicity, organism-based.
For series [10], the system named is Salmonella typhimurium. Briefly: Mutagenicity in Salmonella typhimurium TA1535 in absence of S9 fraction by Ames test. The format is toxicity, organism-based. Particulars: salmonella enterica subsp. enterica serovar typhimurium.
Series [11] relates to Salmonella typhimurium. The experiment in a line: Mutagenicity in Salmonella typhimurium TA1537 in absence of S9 fraction by Ames test. Particulars: salmonella enterica subsp. enterica serovar typhimurium. The format is toxicity, organism-based.
The test system of series [12] is Salmonella typhimurium. The experiment in a line: Mutagenicity in Salmonella typhimurium TA98 in absence of S9 fraction by Ames test. The class given is toxicity, organism-based. Particulars: salmonella enterica subsp. enterica serovar typhimurium.
The subject of series [13] is Salmonella typhimurium. The experiment in a line: Mutagenicity in Salmonella typhimurium TA100 in absence of S9 fraction by Ames test. The class given is toxicity, organism-based. Particulars: salmonella enterica subsp. enterica serovar typhimurium.
The subject of series [14] is Escherichia coli. The experiment in a line: Mutagenicity in Escherichia coli WP2uvrA in absence of S9 fraction by Ames test. The format is toxicity, organism-based.

The structures appear in SMILES notation. Converted amounts (≈) assume the structure as drawn.

Diacylglycerol O-acyltransferase 1 (Homo sapiens), sequence (O75907 whole entry): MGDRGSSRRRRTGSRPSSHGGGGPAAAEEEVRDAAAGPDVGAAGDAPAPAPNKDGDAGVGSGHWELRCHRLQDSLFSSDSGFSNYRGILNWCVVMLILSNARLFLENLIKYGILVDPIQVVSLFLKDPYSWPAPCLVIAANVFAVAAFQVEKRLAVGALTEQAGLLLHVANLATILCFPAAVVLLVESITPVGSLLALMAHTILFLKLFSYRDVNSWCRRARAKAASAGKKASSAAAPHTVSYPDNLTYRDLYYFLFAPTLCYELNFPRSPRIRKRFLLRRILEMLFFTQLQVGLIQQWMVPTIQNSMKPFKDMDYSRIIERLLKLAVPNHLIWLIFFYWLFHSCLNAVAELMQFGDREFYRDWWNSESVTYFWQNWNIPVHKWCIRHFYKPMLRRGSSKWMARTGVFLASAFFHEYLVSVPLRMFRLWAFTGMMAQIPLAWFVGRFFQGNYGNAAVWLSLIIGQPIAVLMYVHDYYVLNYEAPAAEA

Take `O=C(O)CC1CCc2cc(-c3ccc(NC(=O)Nc4ccccc4)cc3)ccc2C1=O` (configuration not stated): the solubility kinetic at 18 h in [1] was 58 µg/mL (≈ 140 µM).
On the same count and under the same terms, to `CC1(CC(=O)O)CCc2cc(-c3ccc(NC(=O)Nc4cccc(Cl)c4)cc3)ccc2C1=O` (configuration not stated) belongs 75 µg/mL (≈ 162 µM).
Consider `O=C(O)C[C@]1(CC(F)(F)F)CCc2cc(-c3cnc(NC(=O)Nc4cccc(C(F)(F)F)c4)cn3)ccc2C1=O`, for which the solubility kinetic at 18 h in series [1] was 56 µg/mL (≈ 98.9 µM). In series [2], the bioavailability was determined as 25%.
Regarding `CC1(CC(=O)O)CCc2cc(-c3ccc(NC(=O)Nc4cccc(F)c4)cc3)ccc2C1=O` (configuration not stated), in series [1], the solubility kinetic at 18 h is 13 µg/mL (≈ 29.1 µM).
Still for that read-out and setting: the same measure for `CC1(CC(=O)O)CCc2cc(-c3ccc(NC(=O)Nc4cccc(C(F)(F)F)c4)cc3)ccc2C1=O` (configuration not stated): 72 µg/mL (≈ 145 µM); for `CCC1(CC(=O)O)CCc2cc(-c3ccc(NC(=O)Nc4cccc(Cl)c4)cc3)ccc2C1=O` (configuration not stated): 101 µg/mL (≈ 212 µM).
Take `CCC1(CC(=O)O)CCc2cc(-c3ccc(NC(=O)Nc4cccc(OC)c4)cc3)ccc2C1=O` (configuration not stated): in [1], the solubility kinetic at 18 h is 6 µg/mL (≈ 12.7 µM).
On to `O=C(O)CC1(F)CCc2cc(-c3ccc(NC(=O)Nc4ccccc4)cc3)ccc2C1=O` (configuration not stated), for which the solubility kinetic at 18 h in series [1] was found to be 31 µg/mL (≈ 71.7 µM). Besides, in series [3], the inhibition was found to be 84%.
Take `CCC1(CC(=O)O)CCc2cc(-c3ccc(NC(=O)Nc4cccc(C(F)(F)F)c4)cc3)ccc2C1=O` (racemic): the solubility kinetic at 18 h in [1] worked out at 39 µg/mL (≈ 76.4 µM). This compound yielded an inhibition in series [4] of 62%.
In the case of `CC[C@@]1(CC(=O)O)CCc2cc(-c3ccc(NC(=O)Nc4ccc(Cl)cc4)cc3)ccc2C1=O`, the solubility kinetic at 18 h in [1] amounted to 5 µg/mL (≈ 10.5 µM). The same compound showed an inhibition in [4] of 83%.
For `CC1(CC(=O)O)CCc2cc(-c3ccc(NC(=O)Nc4ccccc4)cc3)ccc2C1=O` (configuration not stated), the solubility kinetic at 18 h in series [1] is 54 µg/mL (≈ 126 µM).
Take `CCC1(CC(=O)O)CCc2cc(-c3ccc(NC(=O)Nc4ccc(C(F)(F)F)cc4)cc3)ccc2C1=O` (configuration not stated): the solubility kinetic at 18 h in series [1] was found to be 46 µg/mL (≈ 90.1 µM).
Turning to `CCC1(CC(=O)O)CCc2cc(-c3ccc(N)cc3)ccc2C1=O` (configuration not stated), the Activity entry in the series on Salmonella typhimurium [5], in the series with Salmonella typhimurium [6], with Salmonella typhimurium [7], in the series on Salmonella typhimurium [8], in the series with Escherichia coli [9] and in the series on Salmonella typhimurium [10] was “Toxic” each time. Also, the Activity result in the series with Salmonella typhimurium [11], in the series on Salmonella typhimurium [12], with Salmonella typhimurium [13] and in the series with Escherichia coli [14] was “Toxic” each time.
As to `CCC1(CC(=O)O)CCc2cc(-c3ccc(NC(=O)Nc4cccc(C)c4)cc3)ccc2C1=O` (configuration not stated), in series [1], the solubility kinetic at 18 h worked out at 6 µg/mL (≈ 13.1 µM).

For the origin of these results see ChEMBL document CHEMBL4138301, “Discovery of Tetralones as Potent and Selective Inhibitors of Acyl-CoA:Diacylglycerol Acyltransferase 1” (ACS Med Chem Lett, 2018).
